From ChEMBL document CHEMBL1122233, “Antihypertensive 9-substituted 1-oxa-4,9-diazaspiro[5.5]undecan-3-ones” (J Med Chem, 1983)

Tests used:
Rattus norvegicus [1] = test: (§1) Percentage fall in systolic blood pressure after 4 hours at 50 mg/kg given perorally; format: functional, Artery; conditions: route oral
How it was run: (§2)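 Male Okamoto-Aoki SHR, four per group, with a concurrent vehicle control group. Oral dosing in water (0.1 mL/10 g) on two consecutive mornings. After the day-2 dose, rats were restrained in a 30 °C chamber. Tail-cuff systolic pressure was taken at 1-4 h from four traces per rat. Result is % decrease versus control mean, by 1-tailed t test, p ≤ 0.05.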

Rattus norvegicus [2] = test: Percentage fall in systolic blood pressure after 2 hours at 50 mg/kg given perorally; format: functional, Artery; conditions: route oral; how it was run: as §2
Rattus norvegicus [3] = test: (§3) Percentage fall in systolic blood pressure after 3 hours at 12.5 mg/kg given perorally; format: functional, Artery; conditions: route oral; how it was run: as §2
Rattus norvegicus [4] = test: Percentage fall in systolic blood pressure after 1 hr at 12.5 mg/kg given perorally; format: functional, Artery; conditions: route oral; how it was run: as §2
Rattus norvegicus [5] = test: (§4) Percentage fall in systolic blood pressure after 2 hours at 12.5 mg/kg given perorally; format: functional, Artery; conditions: route oral; how it was run: as §2
Rattus norvegicus [6] = test: Percentage fall in systolic blood pressure after 3 hours at 6.25 mg/kg given perorally; format: functional, Artery; conditions: route oral; how it was run: as §2
Rattus norvegicus [7] = test: (§5) Percentage fall in systolic blood pressure after 4 hours at 12.5 mg/kg given perorally; format: functional, Artery; conditions: route oral; how it was run: as §2
Rattus norvegicus [8] = test: Percentage fall in systolic blood pressure after 4 hours at 6.25 mg/kg given perorally; format: functional, Artery; conditions: route oral; how it was run: as §2
Rattus norvegicus [9] = test: Percentage fall in systolic blood pressure after 2 hours at 6.25 mg/kg given perorally; format: functional, Artery; conditions: route oral; how it was run: as §2
Rattus norvegicus [10] = test: (§6) Percentage fall in systolic blood pressure after 3 hours at 50 mg/kg given perorally; format: functional, Artery; conditions: route oral; how it was run: as §2
Rattus norvegicus [11] = test: Percentage fall in systolic blood pressure after 1 hr at 6.25 mg/kg given perorally; format: functional, Artery; conditions: route oral; how it was run: as §2
Rattus norvegicus [12] = test: (§7) Percentage fall in systolic blood pressure after 1 hr at 50 mg/kg given perorally; format: functional, Artery; conditions: route oral; how it was run: as §2
[13] = molecular target: T1, Adrenergic receptor alpha-1 (Rattus norvegicus, UniProt P15823+P23944+P43140); test: Affinity for alpha-1 adrenoceptor of rat cerebral cortex was determined by ligand binding using [3H]prazosin.; format: tissue-based
T1 sequence (P15823 whole entry): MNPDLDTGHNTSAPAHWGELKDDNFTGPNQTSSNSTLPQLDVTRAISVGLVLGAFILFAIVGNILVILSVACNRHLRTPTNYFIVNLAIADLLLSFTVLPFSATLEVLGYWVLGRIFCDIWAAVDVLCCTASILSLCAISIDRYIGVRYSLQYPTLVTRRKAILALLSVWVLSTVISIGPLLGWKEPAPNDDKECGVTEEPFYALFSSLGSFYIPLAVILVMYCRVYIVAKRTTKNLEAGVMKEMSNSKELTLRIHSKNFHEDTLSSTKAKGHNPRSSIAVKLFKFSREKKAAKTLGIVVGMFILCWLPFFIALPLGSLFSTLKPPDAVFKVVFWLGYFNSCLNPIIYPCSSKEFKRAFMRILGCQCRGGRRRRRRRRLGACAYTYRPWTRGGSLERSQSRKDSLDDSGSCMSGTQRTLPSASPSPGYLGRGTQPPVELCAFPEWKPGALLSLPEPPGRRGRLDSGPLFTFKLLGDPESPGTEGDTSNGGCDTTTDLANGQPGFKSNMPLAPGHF
T1 sequence (P23944 whole entry): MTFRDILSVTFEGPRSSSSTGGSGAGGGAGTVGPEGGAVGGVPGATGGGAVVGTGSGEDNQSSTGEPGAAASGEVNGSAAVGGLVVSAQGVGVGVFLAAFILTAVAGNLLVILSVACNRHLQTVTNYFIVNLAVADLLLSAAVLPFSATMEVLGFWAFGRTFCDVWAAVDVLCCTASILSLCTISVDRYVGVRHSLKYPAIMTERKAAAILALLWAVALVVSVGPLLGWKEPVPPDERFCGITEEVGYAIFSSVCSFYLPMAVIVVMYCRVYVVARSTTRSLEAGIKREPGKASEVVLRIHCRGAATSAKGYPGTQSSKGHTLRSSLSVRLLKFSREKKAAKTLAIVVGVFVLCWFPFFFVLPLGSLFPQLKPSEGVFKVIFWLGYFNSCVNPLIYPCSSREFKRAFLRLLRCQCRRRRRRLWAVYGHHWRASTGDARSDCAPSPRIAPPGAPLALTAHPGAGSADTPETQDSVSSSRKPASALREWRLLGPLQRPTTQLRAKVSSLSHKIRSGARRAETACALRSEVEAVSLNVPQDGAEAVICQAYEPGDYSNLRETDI
T1 sequence (P43140 whole entry): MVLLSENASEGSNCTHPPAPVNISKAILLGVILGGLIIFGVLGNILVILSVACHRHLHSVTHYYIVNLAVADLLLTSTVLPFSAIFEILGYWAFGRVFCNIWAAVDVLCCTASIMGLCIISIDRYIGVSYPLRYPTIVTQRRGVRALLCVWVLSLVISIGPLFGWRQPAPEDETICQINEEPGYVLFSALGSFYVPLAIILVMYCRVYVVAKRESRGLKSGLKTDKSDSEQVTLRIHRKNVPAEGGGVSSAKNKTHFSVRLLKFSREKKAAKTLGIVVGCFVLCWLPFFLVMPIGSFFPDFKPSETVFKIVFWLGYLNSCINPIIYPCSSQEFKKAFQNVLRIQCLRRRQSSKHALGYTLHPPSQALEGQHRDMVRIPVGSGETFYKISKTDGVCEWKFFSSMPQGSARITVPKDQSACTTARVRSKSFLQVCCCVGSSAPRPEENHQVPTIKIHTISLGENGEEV
How it was run: (§8)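 Washed rat cerebral cortex membranes (homogenised in 50 mM Tris-HCl pH 7.8, pelleted at 48000g, washed 3 times) at 2.5 mg/mL protein. […] Ice-cold buffer stop, then filtration. Nonspecific binding defined with 200 μmol norepinephrine. KI from IC50 by Cheng-Prusoff, given as negative log.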

[14] = molecular target: T2, Adrenergic receptor alpha-2 (Rattus norvegicus, UniProt P22086+P19328+P22909); test: Affinity for alpha-2 adrenergic receptor of rat cerebral cortex was determined by ligand binding using [3H]yohimbine.; format: tissue-based; how it was run: as §8
T2 sequence (P22086 whole entry): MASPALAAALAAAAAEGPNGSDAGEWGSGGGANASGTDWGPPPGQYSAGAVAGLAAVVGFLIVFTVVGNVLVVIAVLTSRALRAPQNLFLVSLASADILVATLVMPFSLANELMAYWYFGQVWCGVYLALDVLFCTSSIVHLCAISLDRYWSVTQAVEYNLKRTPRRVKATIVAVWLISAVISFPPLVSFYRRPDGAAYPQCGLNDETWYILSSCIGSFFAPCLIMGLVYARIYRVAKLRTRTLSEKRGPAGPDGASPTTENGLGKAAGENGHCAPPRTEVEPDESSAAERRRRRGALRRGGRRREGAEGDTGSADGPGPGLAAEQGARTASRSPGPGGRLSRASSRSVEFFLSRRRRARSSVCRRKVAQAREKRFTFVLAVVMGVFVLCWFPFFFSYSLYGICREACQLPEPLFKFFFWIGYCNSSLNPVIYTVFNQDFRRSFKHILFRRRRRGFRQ
T2 sequence (P19328 whole entry): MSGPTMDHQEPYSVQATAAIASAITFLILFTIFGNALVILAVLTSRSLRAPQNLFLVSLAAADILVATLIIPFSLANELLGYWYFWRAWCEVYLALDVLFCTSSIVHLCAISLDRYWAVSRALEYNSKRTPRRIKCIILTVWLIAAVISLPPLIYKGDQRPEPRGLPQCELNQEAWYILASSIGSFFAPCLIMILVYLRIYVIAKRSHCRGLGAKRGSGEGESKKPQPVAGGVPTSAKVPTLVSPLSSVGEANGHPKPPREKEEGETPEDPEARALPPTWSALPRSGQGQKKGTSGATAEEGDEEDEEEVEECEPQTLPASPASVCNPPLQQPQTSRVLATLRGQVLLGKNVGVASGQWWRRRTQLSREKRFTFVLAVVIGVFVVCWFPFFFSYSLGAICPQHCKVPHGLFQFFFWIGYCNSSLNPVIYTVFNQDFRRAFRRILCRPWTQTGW
T2 sequence (P22909 whole entry): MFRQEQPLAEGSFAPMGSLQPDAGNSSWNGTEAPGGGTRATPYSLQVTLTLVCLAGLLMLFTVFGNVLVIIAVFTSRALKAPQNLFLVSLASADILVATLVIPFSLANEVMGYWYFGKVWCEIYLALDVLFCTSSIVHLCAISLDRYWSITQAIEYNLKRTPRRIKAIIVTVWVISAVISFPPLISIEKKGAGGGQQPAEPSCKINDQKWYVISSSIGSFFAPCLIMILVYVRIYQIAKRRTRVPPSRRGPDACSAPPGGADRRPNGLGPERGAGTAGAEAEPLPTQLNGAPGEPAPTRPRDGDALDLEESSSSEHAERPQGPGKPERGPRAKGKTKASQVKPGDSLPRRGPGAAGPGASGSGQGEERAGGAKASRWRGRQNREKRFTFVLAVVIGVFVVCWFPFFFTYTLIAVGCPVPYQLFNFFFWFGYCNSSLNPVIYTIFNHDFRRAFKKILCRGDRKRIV

Rattus norvegicus [15] = test: Percentage fall in systolic blood pressure after 2 hours at 50 mg/kg given perorally.; format: functional, Artery; conditions: route oral
How it was run: (§9)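 Male Okamoto-Aoki spontaneously hypertensive rats, trained, in groups of four matched for mean systolic pressure; five treated groups and one vehicle control run concurrently. Oral dosing in water (solution or suspension, 0.1 mL/10 g) on two consecutive mornings. On day 2, rats were restrained at 30.0 ± 1.0 °C and tail-cuff systolic pressure recorded at 1–4 h; percent fall versus control, 1-tail t test, p ≤ 0.05.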

Rattus norvegicus [16] = test: as §7; format: functional, organism-based; set-up: dose 50 mg/kg; conditions: Artery; how it was run: as §9
Rattus norvegicus [17] = test: as §6; format: functional, organism-based; set-up: dose 50 mg/kg; conditions: Artery; how it was run: as §2
Rattus norvegicus [18] = test: as §1; format: functional, organism-based; set-up: dose 50 mg/kg; conditions: Artery; how it was run: as §2
Rattus norvegicus [19] = test: as §4; format: functional, organism-based; set-up: dose 12.5 mg/kg; conditions: Artery; how it was run: as §2
Rattus norvegicus [20] = test: as §5; format: functional, organism-based; set-up: dose 12.5 mg/kg; conditions: Artery; how it was run: as §2
Rattus norvegicus [21] = test: as §3; format: functional, organism-based; set-up: dose 12.5 mg/kg; conditions: Artery; how it was run: as §2
Rattus norvegicus [22] = test: Percentage fall in systolic blood pressure after 3 hr at 25 mg/kg given perorally; format: functional, Artery; conditions: route oral, 25 mg/kg; how it was run: as §9
Rattus norvegicus [23] = test: Percentage fall in systolic blood pressure after 2 hr at 25 mg/kg given perorally; format: functional, Artery; conditions: route oral, 25 mg/kg; how it was run: as §9
Rattus norvegicus [24] = test: Percentage fall in systolic blood pressure after 2 hr at 12.5 mg/kg given perorally; format: functional, Artery; conditions: route oral; how it was run: as §9
Rattus norvegicus [25] = test: Percentage fall in systolic blood pressure after 4 hr at 12.5 mg/kg given perorally; format: functional, Artery; conditions: route oral; how it was run: as §9
Rattus norvegicus [26] = test: Percentage fall in systolic blood pressure after 4 hr at 25 mg/kg given perorally; format: functional, Artery; conditions: route oral; how it was run: as §9

SMILES: O=C1COC2(CCN(CCc3c[nH]c4ccccc34)CC2)CN1
- Decrease in SBP (Rattus norvegicus [1]): 41%
- Decrease in SBP (Rattus norvegicus [2]): 48%
- Decrease in SBP (Rattus norvegicus [3]): 29%
- Decrease in SBP (Rattus norvegicus [4]): 39%
- Decrease in SBP (Rattus norvegicus [5]): 41%
- Decrease in SBP (Rattus norvegicus [6]): 20%
- Decrease in SBP (Rattus norvegicus [7]): 26%
- Decrease in SBP (Rattus norvegicus [8]): 19%
- Decrease in SBP (Rattus norvegicus [9]): 30%
- Decrease in SBP (Rattus norvegicus [10]): 48%
- Decrease in SBP (Rattus norvegicus [11]): 28%
- Decrease in SBP (Rattus norvegicus [12]): 53%
- -Log Ki [13]: 7.41
- -Log Ki [14]: 6.2

SMILES: O=C1COC2(CCN(CC(O)COc3ccccc3)CC2)CN1 (configuration not stated)
- Decrease in SBP (Rattus norvegicus [15]): 18%
- Decrease in SBP (Rattus norvegicus [16]): Not significant
- Decrease in SBP (Rattus norvegicus [17]): Not significant
- Decrease in SBP (Rattus norvegicus [18]): Not significant

SMILES: O=C1COC2(CCN(CCc3c[nH]c4ccccc34)CC2)CN1c1ccccc1
- Decrease in SBP (Rattus norvegicus [1]): 40%
- Decrease in SBP (Rattus norvegicus [2]): 59%
- Decrease in SBP (Rattus norvegicus [4]): 19%
- Decrease in SBP (Rattus norvegicus [19]): Not significant
- Decrease in SBP (Rattus norvegicus [20]): Not significant
- Decrease in SBP (Rattus norvegicus [10]): 45%
- Decrease in SBP (Rattus norvegicus [12]): 45%
- Decrease in SBP (Rattus norvegicus [21]): Not significant

SMILES: CN1CC2(CCN(CC(O)C3COc4ccccc4O3)CC2)OCC1=O (stereo in doubt; 61)
- Decrease in SBP (Rattus norvegicus [22]): 40%
- Decrease in SBP (Rattus norvegicus [4]): 25%
- Decrease in SBP (Rattus norvegicus [23]): 36%
- Decrease in SBP (Rattus norvegicus [24]): 22%
- Decrease in SBP (Rattus norvegicus [25]): 19%
- Decrease in SBP (Rattus norvegicus [26]): 40%
